Measurements from article PMC2217204 (The Journal of General Physiology, 2000).
Read-outs that look alike come from different tables or passages of the source.

Tests used:
KATP channel = KATP channel (Rattus norvegicus, UniProt P70673); experiment: KATP channel, inside-out patches from adult rat ventricular cells; type: cell-based
Outline: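 KATP channels that appeared on forming inside-out patches were tested with 5 μM arachidonic acid on the cytoplasmic side. In some patches channels were first allowed to run down, then briefly exposed to 3 mM ATP to reactivate them before fatty acid was applied. Recordings were at 24–26°C; 2 μM was also tested (n = 3).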

KACh channel [1] = molecular target: T1, KACh channel (Rattus norvegicus, UniProt P48548+P63251); type: cell-based; conditions: for inhibition of ATP-dependent gating, extracellular application: 5 μM in the pipette solution (extracellular), after 5 min, n = 4 each; for Hill coefficient of inhibition: ATP-modified KACh channels, inside-out
T1 sequence (P63251 1-501): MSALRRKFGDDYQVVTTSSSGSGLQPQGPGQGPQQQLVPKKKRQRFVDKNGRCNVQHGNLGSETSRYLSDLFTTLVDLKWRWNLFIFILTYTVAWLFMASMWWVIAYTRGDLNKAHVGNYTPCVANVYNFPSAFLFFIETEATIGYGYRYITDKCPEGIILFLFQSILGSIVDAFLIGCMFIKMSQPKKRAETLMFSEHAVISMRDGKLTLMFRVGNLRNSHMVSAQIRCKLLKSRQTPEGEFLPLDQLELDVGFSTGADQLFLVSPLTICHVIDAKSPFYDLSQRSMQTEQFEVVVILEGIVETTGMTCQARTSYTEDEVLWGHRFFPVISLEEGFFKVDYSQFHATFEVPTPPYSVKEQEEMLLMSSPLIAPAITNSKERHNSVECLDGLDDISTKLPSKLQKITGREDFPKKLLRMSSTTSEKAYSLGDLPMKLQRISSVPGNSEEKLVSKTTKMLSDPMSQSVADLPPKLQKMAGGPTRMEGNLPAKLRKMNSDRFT
T1 sequence (P48548 1-419): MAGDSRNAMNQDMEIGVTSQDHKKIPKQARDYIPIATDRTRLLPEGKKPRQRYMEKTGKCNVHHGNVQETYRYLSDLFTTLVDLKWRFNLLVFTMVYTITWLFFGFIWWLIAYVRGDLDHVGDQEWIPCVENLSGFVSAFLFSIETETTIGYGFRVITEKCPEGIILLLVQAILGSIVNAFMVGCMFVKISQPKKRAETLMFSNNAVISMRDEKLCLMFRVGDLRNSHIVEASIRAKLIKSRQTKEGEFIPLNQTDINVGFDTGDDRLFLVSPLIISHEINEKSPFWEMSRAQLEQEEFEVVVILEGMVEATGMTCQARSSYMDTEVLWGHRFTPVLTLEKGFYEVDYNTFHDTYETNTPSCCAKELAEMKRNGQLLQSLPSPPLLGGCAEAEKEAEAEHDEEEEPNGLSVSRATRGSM

K1 channel = experiment: ATP-activated background K1 channel, atrial inside-out patches; type: cell-based, rat
GIRK1/4 = experiment: ATP-dependent gating of GIRK1/4 expressed in Xenopus oocytes, βγ-activated; type: cell-based; conditions: βγ 50 nM
Outline: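 Xenopus oocytes injected with GIRK1 and GIRK4 cRNA (~0.5 ng/nl) and kept ~2 d at 19°C in Barth's solution. Vitelline membrane was removed before patching. Inside-out patches in 140 mM KCl, pH 7.2. Channel activity and open-time kinetics were assessed with ATP and fatty acid on the cytoplasmic side.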

KACh channel [2] = molecular target: T1, KACh channel; experiment: βγ-activated KACh channels, atrial inside-out patches; type: cell-based
Outline: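 Atrial inside-out patches at −60 mV in 140 mM KCl, pH 7.2, 24–26°C. Channels were activated by purified bovine βγ subunit applied to the cytoplasmic face. Linoleic or arachidonic acid (2 μM, sonicated into bath solution) was applied first, then 4 mM ATP was added. nPo was compared before and after ATP.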

KACh channel [3] = molecular target: T1, KACh channel; type: cell-based; conditions: 2 μM fatty acid applied with 30 μM PIP2
[4] = molecular target: T2, KACh channels in hippocampal pyramidal neurons (Rattus norvegicus, UniProt P48550+P63251); experiment: ATP-dependent gating of KACh channel in hippocampal neurons, 5-HT as agonist; type: cell-based; conditions: 2 μM with 100 μM GTP and 4 mM ATP, 10 μM 5-HT in pipette
T2 sequence (P63251 1-501): T1 sequence (P63251 1-501)
T2 sequence (P48550 1-425): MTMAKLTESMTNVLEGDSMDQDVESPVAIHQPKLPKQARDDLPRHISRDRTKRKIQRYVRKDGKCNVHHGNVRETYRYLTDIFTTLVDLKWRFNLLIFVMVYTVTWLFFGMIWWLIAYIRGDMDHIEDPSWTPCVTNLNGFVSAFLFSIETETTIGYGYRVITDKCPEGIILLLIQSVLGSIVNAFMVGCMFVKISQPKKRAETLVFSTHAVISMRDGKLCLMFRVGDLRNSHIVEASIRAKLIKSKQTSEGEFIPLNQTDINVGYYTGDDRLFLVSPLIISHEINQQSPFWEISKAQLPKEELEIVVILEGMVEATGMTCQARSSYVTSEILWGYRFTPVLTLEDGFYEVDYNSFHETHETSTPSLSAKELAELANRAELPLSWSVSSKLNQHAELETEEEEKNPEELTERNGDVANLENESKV
Outline: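 Pyramidal neurons from the CA3 region of adult rat hippocampus. Slices ~500 μm thick were digested in 0.33 mg/ml trypsin at 30°C, then in DNase I, triturated, and settled onto coverslips. Inside-out patches were activated by 100 μM GTP, then 4 mM ATP was added. Open states were assessed from duration histograms and kinetic-scheme fits with one or two open states.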

[5] = K 1/2 (effect on ATP-dependent gating of KACh channel), atrial inside-out patches, 100 μM GTP and 4 mM ATP, lipid 0.1, 1, 3, 10 and 30 μM, n = 3 each

Sequence of KATP channel (P70673 whole entry): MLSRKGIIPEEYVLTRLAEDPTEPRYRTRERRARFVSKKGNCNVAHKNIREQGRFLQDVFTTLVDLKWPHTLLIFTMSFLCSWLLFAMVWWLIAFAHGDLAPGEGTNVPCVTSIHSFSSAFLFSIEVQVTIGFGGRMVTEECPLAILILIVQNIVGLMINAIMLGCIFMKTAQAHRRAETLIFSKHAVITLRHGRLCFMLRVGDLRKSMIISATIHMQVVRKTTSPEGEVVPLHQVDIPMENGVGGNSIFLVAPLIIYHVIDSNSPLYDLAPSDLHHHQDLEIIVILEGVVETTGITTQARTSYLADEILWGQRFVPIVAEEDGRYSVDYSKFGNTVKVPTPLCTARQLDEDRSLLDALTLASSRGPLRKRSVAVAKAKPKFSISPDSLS
Sequence of KATP channel (Q63563 whole entry partner): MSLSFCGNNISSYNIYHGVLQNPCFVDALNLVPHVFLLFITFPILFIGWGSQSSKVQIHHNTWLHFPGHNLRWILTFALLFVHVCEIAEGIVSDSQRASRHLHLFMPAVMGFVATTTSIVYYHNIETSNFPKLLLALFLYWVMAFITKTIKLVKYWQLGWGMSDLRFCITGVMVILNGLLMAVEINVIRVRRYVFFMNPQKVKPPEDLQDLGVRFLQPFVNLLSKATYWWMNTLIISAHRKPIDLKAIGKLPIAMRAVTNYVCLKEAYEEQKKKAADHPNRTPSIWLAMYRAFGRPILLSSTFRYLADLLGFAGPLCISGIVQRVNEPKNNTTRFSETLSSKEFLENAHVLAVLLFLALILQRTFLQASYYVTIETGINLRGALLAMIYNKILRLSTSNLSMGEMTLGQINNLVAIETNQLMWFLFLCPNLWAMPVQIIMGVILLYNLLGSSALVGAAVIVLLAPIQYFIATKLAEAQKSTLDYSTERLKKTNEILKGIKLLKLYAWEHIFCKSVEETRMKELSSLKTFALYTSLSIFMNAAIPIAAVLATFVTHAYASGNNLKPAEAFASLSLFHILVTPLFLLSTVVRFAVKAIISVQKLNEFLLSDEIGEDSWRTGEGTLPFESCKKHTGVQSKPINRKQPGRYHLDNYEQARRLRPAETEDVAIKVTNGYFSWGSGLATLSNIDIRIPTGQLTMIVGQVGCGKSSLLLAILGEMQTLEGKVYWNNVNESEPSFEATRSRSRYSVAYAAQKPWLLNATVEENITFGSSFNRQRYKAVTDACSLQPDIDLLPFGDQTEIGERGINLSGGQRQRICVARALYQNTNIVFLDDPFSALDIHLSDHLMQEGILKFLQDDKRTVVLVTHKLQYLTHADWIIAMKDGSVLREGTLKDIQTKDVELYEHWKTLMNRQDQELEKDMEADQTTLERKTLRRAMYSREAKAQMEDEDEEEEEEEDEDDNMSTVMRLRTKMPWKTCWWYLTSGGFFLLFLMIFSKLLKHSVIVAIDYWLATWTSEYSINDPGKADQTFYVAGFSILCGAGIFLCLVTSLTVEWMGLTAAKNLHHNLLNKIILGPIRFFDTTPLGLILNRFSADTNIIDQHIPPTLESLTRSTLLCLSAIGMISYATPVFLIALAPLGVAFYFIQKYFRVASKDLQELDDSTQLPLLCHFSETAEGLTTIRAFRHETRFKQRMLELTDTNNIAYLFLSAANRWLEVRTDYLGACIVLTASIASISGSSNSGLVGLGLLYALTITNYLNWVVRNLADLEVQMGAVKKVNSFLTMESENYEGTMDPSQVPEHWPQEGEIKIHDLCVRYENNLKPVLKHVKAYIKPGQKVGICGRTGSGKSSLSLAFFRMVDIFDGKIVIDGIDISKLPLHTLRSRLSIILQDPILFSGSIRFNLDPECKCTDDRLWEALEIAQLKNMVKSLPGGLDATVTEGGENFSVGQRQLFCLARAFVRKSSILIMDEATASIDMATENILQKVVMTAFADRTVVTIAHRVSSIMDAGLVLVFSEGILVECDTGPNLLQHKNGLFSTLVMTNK

Structure (SMILES) | KATP channel inhibition in the presence of PIP2 (KATP channel; 5 μM AA with PIP2 present, listed as AA) | inhibition of KATP channels reactivated by ATP after rundown (KATP channel; brief exposure to 3 mM ATP, n = 4, listed as AA) | inhibition at 2 µM (KATP channel; read-out: inhibition of KATP channel activity) [%] | KACh open time constant after fatty acid (KACh channel [1]; 2 μM AA with GTP and 4 mM ATP, atrial patch also containing K1 channel) [ms] | inhibition of ATP-dependent gating, extracellular application (KACh channel [1]) | Hill coefficient of inhibition (KACh channel [1]) | IC50 (KACh channel [1]; [5]) [µM] | voltage dependence of the effect (KACh channel [1]; channel activity at different membrane potentials (Fig. 10 B)) | effect on K1 channel (K1 channel; 2 or 5 μM AA, ATP-activated, n = 3 each, listed as AA) | effect on ATP-induced changes in GIRK1/4 channel kinetics (GIRK1/4) | IC50 (KACh channel [2]) [µM] | effect on PIP2-dependent gating of KACh channel (KACh channel [3]) | inhibition of KATP channel activity (KATP channel; 5 μM, during channel rundown) | IC50 (KACh channel [1]; K 1/2 for inhibition, pipette solution 70 mM K+, n = 3) [µM] | IC50 (KACh channel [1]; K 1/2 for inhibition, pipette solution 140 mM K+, n = 3) [µM] | IC50 (KACh channel [1]; K 1/2 for inhibition, pipette solution 210 mM K+, n = 3) [µM] | influence on K1 channel kinetics (K1 channel; linoleic acid 2 μM (n = 3), cytosolic fraction 5 mg protein/ml (n = 2), lipid fraction (n = 2)) | increase in channel activity on further addition of 4 mM ATP (KACh channel [2]; βγ-activated channels exposed to 2 μM fatty acid first, n = 5) [fold] | open time constant (one open state) [4] [ms]
CCCCC/C=C\C/C=C\C/C=C\C/C=C\CCCC(=O)O [Arachidonic acid [20:4 (n-6)], Arachidonic acid] | ineffective | quick inhibition | 62 ± 12 | 1.0 ± 0.1 | did not inhibit | ~2 | 1.7 ± 0.2 | voltage-insensitive | no effect | blocked | 1.5 | – | – | – | – | – | – | – | –
CCCCC/C=C\C/C=C\CCCCCCCC(=O)O [Linoleic acid [18:2 (n-6)], Linoleic acid] | – | – | – | – | did not inhibit | ~2 | 1.2 ± 0.2 | – | – | – | – | inhibited | near maximal inhibition | 1.6 ± 0.4 | 1.5 ± 0.3 | 1.7 ± 0.4 | failed to significantly influence | 1.3 ± 0.1 | 1.0 ± 0.1
